Laboratory results: ChEMBL document CHEMBL2177000, “Pharmacokinetic optimization of class-selective histone deacetylase inhibitors and identification of associated candidate predictive biomarkers of hepatocellular carcinoma tumor response” (J Med Chem, 2012)

What was measured:
[1] = Tmax in BALB/C mouse at 10 mg/kg, po or 2 mg/kg, iv by LC-MS/MS method; format: ADME, organism-based; conditions: BALB/C, in vivo
How it was run: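 Single-dose PK: iv bolus 2 mg/kg in 5% DMSO/40% PEG400/55% saline and/or oral gavage 10 mg/kg as 0.445% microcrystalline cellulose microsuspension; BALB/C nude mice (15−20 g, N = 16 per arm) or male Sprague−Dawley rats (250 ± 20 g, N = 3). Blood at eight (po) or nine (iv) time points into sodium heparin, plasma by LC-MS/MS, noncompartmental analysis.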

Histone deacetylase 9 = Histone deacetylase 9 (Homo sapiens, UniProt Q9UKV0); assay: Inhibition of HDAC9 using p53 (379 to 382 residues) based fluorogenic peptide substrate
Histone deacetylase 9, sequence (Q9UKV0 whole entry, the tested form may be a part): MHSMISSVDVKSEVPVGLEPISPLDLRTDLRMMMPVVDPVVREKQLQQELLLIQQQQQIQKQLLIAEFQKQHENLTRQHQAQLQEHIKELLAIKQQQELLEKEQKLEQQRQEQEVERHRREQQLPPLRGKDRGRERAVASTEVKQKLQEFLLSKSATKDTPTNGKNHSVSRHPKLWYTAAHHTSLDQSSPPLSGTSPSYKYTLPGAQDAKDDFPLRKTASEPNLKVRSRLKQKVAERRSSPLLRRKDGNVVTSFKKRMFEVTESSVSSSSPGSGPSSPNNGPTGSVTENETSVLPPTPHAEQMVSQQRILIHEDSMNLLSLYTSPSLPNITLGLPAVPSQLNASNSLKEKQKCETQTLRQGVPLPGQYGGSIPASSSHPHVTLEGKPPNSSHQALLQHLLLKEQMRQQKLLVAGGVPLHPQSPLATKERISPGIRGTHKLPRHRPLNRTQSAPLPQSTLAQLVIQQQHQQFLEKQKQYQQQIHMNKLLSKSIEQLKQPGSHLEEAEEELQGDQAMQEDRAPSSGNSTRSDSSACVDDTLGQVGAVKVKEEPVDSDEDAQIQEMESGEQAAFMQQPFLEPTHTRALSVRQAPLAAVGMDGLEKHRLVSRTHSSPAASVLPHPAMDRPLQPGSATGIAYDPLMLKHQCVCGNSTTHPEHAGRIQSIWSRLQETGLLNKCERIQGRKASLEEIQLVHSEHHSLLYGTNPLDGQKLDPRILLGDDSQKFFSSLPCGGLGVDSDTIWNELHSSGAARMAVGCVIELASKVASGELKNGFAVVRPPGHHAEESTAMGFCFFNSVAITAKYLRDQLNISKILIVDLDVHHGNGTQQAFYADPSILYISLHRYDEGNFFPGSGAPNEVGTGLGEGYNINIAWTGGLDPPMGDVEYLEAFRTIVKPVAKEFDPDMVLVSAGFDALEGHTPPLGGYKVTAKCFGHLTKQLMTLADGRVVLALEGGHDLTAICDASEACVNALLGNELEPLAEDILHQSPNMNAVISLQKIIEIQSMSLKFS

[2] = Half life in BALB/C mouse at 10 mg/kg, po or 2 mg/kg, iv by LC-MS/MS method; format: ADME, organism-based; conditions: BALB/C, in vivo
How it was run: (§1)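 Female-unspecified BALB/C nude mice (15−20 g, N = 16 per arm); iv bolus 2 mg/kg in 5% DMSO/40% PEG400/55% saline and/or oral gavage 10 mg/kg as 0.445% microcrystalline cellulose microsuspension. Blood sampled at nine (iv) or eight (po) time points into sodium heparin tubes; plasma by LC-MS/MS; noncompartmental analysis.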

[3] = Cmax in BALB/C mouse at 10 mg/kg, po or 2 mg/kg, iv by LC-MS/MS method; format: ADME, organism-based; conditions: BALB/C, in vivo; how it was run: as §1
[4] = Oral bioavailability in BALB/C mouse at 10 mg/kg by LC-MS/MS method; format: ADME, organism-based; conditions: BALB/C, in vivo
How it was run: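 Bioavailability from single-dose iv (2 mg/kg, 5% DMSO/40% PEG400/55% saline) and oral gavage (10 mg/kg, 0.445% microcrystalline cellulose microsuspension) studies in BALB/C nude mice (N = 16 per arm); plasma at eight (po) or nine (iv) time points, LC-MS/MS, noncompartmental analysis.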

[5] = molecular target: T1, Protein deacetylase HDAC6 (Homo sapiens, UniProt Q9UBN7); assay: Inhibition of HDAC6 using p53 (379 to 382 residues) based fluorogenic peptide substrate
T1 sequence (Q9UBN7 whole entry): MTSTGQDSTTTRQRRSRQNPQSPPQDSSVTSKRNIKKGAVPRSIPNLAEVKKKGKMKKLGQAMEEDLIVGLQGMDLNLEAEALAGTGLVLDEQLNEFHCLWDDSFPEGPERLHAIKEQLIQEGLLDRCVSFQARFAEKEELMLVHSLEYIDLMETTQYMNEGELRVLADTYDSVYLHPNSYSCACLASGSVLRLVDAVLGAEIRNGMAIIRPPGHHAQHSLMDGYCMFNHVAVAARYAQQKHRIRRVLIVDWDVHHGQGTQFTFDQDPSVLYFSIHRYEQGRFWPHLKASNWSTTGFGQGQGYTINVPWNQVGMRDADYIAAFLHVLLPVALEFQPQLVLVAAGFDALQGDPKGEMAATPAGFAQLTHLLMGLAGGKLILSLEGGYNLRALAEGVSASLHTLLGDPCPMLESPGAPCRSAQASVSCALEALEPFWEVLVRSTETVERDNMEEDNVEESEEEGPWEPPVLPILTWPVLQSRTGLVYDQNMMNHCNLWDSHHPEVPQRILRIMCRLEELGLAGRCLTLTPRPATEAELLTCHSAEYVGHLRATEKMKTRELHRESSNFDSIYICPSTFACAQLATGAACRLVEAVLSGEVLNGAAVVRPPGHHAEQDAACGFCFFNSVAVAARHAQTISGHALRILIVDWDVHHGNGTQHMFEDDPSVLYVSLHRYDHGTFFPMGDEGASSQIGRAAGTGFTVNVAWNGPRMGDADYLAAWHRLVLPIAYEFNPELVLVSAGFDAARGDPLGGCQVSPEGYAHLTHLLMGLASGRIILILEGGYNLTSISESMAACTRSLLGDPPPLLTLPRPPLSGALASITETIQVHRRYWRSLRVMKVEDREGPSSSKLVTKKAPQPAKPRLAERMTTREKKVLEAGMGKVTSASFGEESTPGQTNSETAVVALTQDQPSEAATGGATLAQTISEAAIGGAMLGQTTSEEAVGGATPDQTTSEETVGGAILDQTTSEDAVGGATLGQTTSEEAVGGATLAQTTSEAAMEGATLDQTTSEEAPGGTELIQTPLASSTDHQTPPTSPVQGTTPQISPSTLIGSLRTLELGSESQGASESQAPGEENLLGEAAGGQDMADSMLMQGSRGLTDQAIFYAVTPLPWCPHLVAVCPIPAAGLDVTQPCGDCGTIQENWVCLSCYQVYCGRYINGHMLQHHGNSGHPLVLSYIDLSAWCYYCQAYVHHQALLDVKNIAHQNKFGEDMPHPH

Cytochrome P450 1A2 = molecular target: T2, Cytochrome P450 1A2 (Homo sapiens, UniProt P05177); assay: Inhibition of CYP1A2 in human liver microsomes in presence of NADPH by LC-MS/MS method; format: ADME, Microsome
T2 sequence (P05177 whole entry): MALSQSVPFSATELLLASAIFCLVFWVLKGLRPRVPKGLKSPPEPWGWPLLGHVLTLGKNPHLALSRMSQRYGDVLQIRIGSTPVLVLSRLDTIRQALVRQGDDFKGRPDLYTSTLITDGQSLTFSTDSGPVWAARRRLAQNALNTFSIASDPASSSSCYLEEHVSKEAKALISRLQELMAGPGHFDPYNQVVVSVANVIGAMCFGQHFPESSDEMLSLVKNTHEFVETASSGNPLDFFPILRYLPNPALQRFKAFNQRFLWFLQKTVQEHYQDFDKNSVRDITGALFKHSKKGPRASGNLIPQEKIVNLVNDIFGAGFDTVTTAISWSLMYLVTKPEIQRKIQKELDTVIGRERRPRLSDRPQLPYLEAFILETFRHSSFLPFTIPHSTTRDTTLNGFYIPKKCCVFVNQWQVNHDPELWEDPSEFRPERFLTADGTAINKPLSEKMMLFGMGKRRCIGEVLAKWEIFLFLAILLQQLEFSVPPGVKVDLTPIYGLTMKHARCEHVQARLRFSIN

Cytochrome P450 3A4 = Cytochrome P450 3A4 (Homo sapiens, UniProt P08684); assay: Inhibition of CYP3A4 in human liver microsomes in presence of NADPH by LC-MS/MS method; format: ADME, Microsome
Cytochrome P450 3A4, sequence (P08684 whole entry): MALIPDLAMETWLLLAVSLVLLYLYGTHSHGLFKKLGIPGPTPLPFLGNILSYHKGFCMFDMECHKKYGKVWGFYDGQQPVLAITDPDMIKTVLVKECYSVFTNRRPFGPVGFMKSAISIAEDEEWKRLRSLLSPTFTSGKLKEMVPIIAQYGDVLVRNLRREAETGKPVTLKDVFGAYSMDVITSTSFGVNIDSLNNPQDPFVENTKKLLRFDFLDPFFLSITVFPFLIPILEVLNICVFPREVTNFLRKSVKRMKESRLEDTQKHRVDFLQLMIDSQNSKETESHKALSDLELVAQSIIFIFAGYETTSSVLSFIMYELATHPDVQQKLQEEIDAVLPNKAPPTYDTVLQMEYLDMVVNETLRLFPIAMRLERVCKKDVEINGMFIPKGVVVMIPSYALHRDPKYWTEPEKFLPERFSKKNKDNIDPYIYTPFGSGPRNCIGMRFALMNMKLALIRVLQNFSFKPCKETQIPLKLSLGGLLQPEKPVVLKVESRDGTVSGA

[6] = Clearance in BALB/C mouse at 10 mg/kg, po or 2 mg/kg, iv by LC-MS/MS method; format: ADME, organism-based; conditions: in vivo; how it was run: as §1
[7] = AUC in BALB/C mouse at 10 mg/kg, po or 2 mg/kg, iv by LC-MS/MS method; format: ADME, organism-based, Plasma; conditions: BALB/C, plasma; how it was run: as §1
[8] = molecular target: Histone deacetylase (Homo sapiens) (UniProt Q13547+O15379+Q9UBN7+Q92769+Q9UQL6+Q8WUI4+Q9BY41+Q96DB2+P56524+Q9UKV0+Q969S8); assay: Inhibition of Class 1 histone deacetylase in human HeLa cells assessed as induction in p21 protein expression at 3 uM incubated for 16 hrs by luciferase reporter gene assay relative to HDAC inhibitor entinostat; format: cell-based; set-up: scale not given: the % may be the effect or the level left

Compound | Tmax [1] [h] | IC50 (Histone deacetylase 9) [µM] | half-life [2] [min] | Cmax [3] [ng/mL] | bioavailability [4] [%] | IC50 [5] [µM] | IC50 (Cytochrome P450 1A2) [µM] | IC50 (Cytochrome P450 3A4) [µM] | clearance [6] [mL/min/kg] | AUC [7] [ng·h/mL] | Activity [8] [%]
CN1C[C@@H](C(=O)Nc2ccc(Cl)cc2)[C@H](c2ccc(/C=C/C(=O)Nc3ccccc3N)cc2)C1 | 1 | 13 | 372 | 450 | 89 | > 30 | 50 | 21 | 58 | 2540 | –
CN1C[C@H](C(=O)Nc2ccc(Cl)cc2)[C@@H](c2ccc(/C=C/C(=O)Nc3ccccc3N)cc2)C1 [listing 1 of 2 here] | – | 16 | – | – | – | > 30 | 42 | 14 | – | – | –
CN1C[C@H](C(=O)Nc2ccc(Cl)cc2)[C@@H](c2ccc(/C=C/C(=O)Nc3ccccc3N)cc2F)C1 (racemic) | 2 | 43 | 204 | 828 | 49 | > 30 | 28 | 4 | 23 | 3570 | 130
CN1C[C@H](C(=O)Nc2ccc(Cl)cc2)[C@@H](c2ccc(/C=C/C(=O)Nc3ccccc3N)cc2)C1 [listing 2 of 2 here] | – | – | – | – | – | – | – | – | – | – | 257
